Results pooled from the literature.
Lines come from different studies, so protocols differ.
SLC6A3: Sodium-dependent dopamine transporter (SLC6A3, Homo sapiens, UniProt Q01959)
DRD3: D(3) dopamine receptor (DRD3, Homo sapiens, UniProt P35462)
USP51: Ubiquitin carboxyl-terminal hydrolase 51 (USP51, Homo sapiens, UniProt Q70EK9)
CA12: Carbonic anhydrase 12 (CA12, Homo sapiens, UniProt O43570)

SMILES | target | assay | test system | setting | inhibition [%]
Fc1ccc(C(c2ccc(F)cc2)c2nnnn2CCCCN2CCC(c3ccccc3)CC2)cc1 | SLC6A3 | transporter uptake, inhibitor | HEK293 | 1 µM | 94.6
COc1ccc(S(N)(=O)=O)cc1C(=O)NCCCN1CCN(c2ccccc2C)CC1 | DRD3 | enzyme activity, inhibitor | – | 10 µM | 22.8
COc1cc2c(cc1OC)-c1cc3ccc(OC)c(OC)c3c[n+]1CC2 | USP51 | enzyme activity, inhibitor | – | 5 µM | 51
Cc1[nH]n(-c2ccc([N+](=O)[O-])cc2)c(=O)c1C=NCCN1CCN(C(=O)c2cccc(F)c2)CC1 | DRD3 | enzyme activity, inhibitor | – | 10 µM | -24.9
Cc1ccc(-c2nn(-c3ccccc3)cc2C2c3sc(=O)[nH]c3SC3C(=O)N(c4ccccc4)C(=O)C32)cc1 (stereo not shown) | CA12 | enzyme activity, inhibitor, absorbance | – | 0.1 µM | 33.2
O=C1C[C@@H](c2ccccc2)Oc2cc(O)cc(O)c21 | USP51 | enzyme activity, inhibitor | – | 5 µM | 2
CS(=O)(=O)c1ccc(Nc2ccc3c(c2)OCO3)c([N+](=O)[O-])c1 | Solute carrier family 2, facilitated glucose transporter member 5 (SLC2A5, Homo sapiens, UniProt P22732) | transporter uptake, inhibitor | MCF7 | 25 µM | ~90
O=c1c(O)c(-c2ccc(O)c(O)c2)oc2cc(O)ccc12 | USP51 | enzyme activity, inhibitor | – | 5 µM | 17
NS(=O)(=O)c1ccc(CCNCc2ccc(OCc3cccs3)cc2)cc1 | DRD3 | enzyme activity, inhibitor | – | 10 µM | 24.2
O=C1NC(=S)C(=Cc2cn(-c3ccccc3)nc2-c2ccc(Br)cc2)S1 | CA12 | enzyme activity, inhibitor, absorbance | – | 1 µM | 32.3
Cc1cccc(N2CCN(CC(O)COc3ccc4ccccc4c3)CC2)c1C (stereo not shown) | DRD3 | enzyme activity, inhibitor | – | 10 µM | 52.9
NC(=O)C[C@H](N)C(=O)O | USP51 | enzyme activity, inhibitor | – | 5 µM | 24
O=C(c1ccc(Cl)cc1)N(Cc1ccccc1)C1CCCCC1 | SLC6A3 | cell-free assay | – | 10 µM | 48.8
Cc1cc(O)c2c(=O)c3c(O)cc(O)c4c5c(O)cc(O)c6c(=O)c7c(O)cc(C)c8c1c2c(c34)c(c78)c65 | USP51 | enzyme activity, inhibitor | – | 5 µM | 53
CCOC(=O)C1CSc2[nH]c(=O)sc2C1c1cn(-c2ccccc2)nc1-c1ccc(Cl)cc1 (stereo not shown) | CA12 | enzyme activity, inhibitor, absorbance | – | 0.1 µM | 46.4
Fc1ccc(C(c2ccc(F)cc2)c2nnnn2CCCN2CCC(Cc3ccccc3)CC2)cc1 | SLC6A3 | transporter uptake, inhibitor | HEK293 | 1 µM | 93.5
N[C@@H](Cc1ccccc1)C(=O)O | USP51 | enzyme activity, inhibitor | – | 5 µM | 0
COc1ccccc1N1CCN(CC(O)Cn2cnc3c2c(=O)n(C)c(=O)n3C)CC1 (stereo not shown) | DRD3 | enzyme activity, inhibitor | – | 10 µM | -20.3
Clc1ccc(C(c2ccc(Cl)cc2)c2nnnn2CCCN2CCC(CCCc3ccccc3)CC2)cc1 | SLC6A3 | transporter uptake, inhibitor | HEK293 | 1 µM | 19.8
CNC(=O)c1cc(Oc2ccc(NC(=O)Nc3ccc(Cl)c(C(F)(F)F)c3)cc2)ccn1 | Tyrosine-protein kinase Lyn (Lyn, Mus musculus, UniProt P25911) | enzyme activity, inhibitor | – | 0.3 µM | 37
Clc1ccc(C(c2ccc(Cl)cc2)c2nnnn2CCCCN2CCC(c3ccccc3)CC2)cc1 | SLC6A3 | transporter uptake, inhibitor | HEK293 | 1 µM | 90.1
CCOC(=O)C1CSc2[nH]c(=O)sc2C1c1cn(-c2ccccc2)nc1-c1ccccc1 (stereo not shown) | CA12 | enzyme activity, inhibitor, absorbance | – | 1 µM | 46.7
